Laboratory results taken from ChEMBL document CHEMBL2169742, “Design, synthesis, and biological evaluation of novel transrepression-selective liver X receptor (LXR) ligands with 5,11-dihydro-5-methyl-11-methylene-6H-dibenz[b,e]azepin-6-one skeleton” (J Med Chem, 2012).
Calls of active or inactive are those of the source. No cut-off for these calls is given here.

How the values were obtained:
[1] = molecular target: Liver X receptor (Homo sapiens) (UniProt Q13133+P55055); assay: Transrepressional activity at LXR in human TPA-activated THP1 cells assessed as inhibition of LPS-induced IL6 production at 30 uM incubated for 6 hrs prior to LPS-challenge measured after 18 hrs by ELISA; assay type: cell-based; settings: THP-1
In short: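 THP-1 cells were differentiated with 10 nM TPA for 48 h, then replated at 3 × 10⁴/well. They were pretreated with sample for 6 h before LPS (100 ng/mL). Supernatant IL-6 was measured by ELISA after 18 h.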

[2] = molecular target: T1, Oxysterols receptor LXR-beta (Homo sapiens) (UniProt P55055); assay: Transactivational antagonist activity at human LXRbeta transfected in HEK293 cells expressing CMX-Gal4N assessed as inhibition of T1317-induced luciferase activity at 30 uM after 16 hrs by reporter gene assay; assay type: functional, cell-based
T1 sequence (whole entry): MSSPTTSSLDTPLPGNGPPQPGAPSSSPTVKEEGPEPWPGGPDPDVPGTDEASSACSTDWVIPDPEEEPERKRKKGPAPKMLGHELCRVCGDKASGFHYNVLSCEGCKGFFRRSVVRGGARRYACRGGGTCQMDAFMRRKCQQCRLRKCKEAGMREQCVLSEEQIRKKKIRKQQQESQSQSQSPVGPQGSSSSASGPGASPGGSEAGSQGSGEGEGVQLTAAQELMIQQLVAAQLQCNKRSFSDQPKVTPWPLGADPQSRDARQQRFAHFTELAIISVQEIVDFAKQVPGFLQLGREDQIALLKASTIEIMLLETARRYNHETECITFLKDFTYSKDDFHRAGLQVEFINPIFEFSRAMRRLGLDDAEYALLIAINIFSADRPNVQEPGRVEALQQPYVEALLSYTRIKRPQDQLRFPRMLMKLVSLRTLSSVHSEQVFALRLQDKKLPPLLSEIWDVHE
In short: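 Gal4-hLXRα or Gal4-hLXRβ chimera (15 ng) cotransfected with tk-MH100×4-luc reporter (50 ng) and CMX-β-gal (10 ng) into HEK293 cells by calcium phosphate. From 8 h post-transfection, cells got compound (0.1–30 μM) or DMSO for 16 h. Luciferase was normalized to β-gal, in triplicate.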

[3] = molecular target: T2, Oxysterols receptor LXR-alpha (Homo sapiens, UniProt Q13133); assay: Transactivational antagonist activity at human LXRalpha transfected in HEK293 cells expressing CMX-Gal4N assessed as inhibition of T1317-induced luciferase activity after 16 hrs by reporter gene assay; assay type: functional, cell-based
T2 sequence (Q13133 whole entry): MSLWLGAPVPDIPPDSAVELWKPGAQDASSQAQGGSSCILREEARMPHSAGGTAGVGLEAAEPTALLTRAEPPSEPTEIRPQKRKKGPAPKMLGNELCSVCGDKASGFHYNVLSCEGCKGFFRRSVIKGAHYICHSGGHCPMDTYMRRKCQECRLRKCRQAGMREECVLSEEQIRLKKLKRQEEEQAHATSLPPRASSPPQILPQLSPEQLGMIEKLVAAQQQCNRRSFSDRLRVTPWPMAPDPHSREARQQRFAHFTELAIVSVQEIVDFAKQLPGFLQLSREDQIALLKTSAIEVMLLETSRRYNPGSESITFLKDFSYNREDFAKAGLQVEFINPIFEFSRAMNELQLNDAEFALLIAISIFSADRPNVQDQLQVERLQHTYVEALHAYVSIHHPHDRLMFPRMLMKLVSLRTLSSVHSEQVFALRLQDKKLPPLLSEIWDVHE

[4] = molecular target: T3, Oxysterols receptor LXR-beta (Homo sapiens, UniProt P55055); assay: Transactivational agonist activity at human LXRbeta transfected in HEK293 cells expressing CMX-Gal4N assessed as luciferase activity at 30 uM after 16 hrs by reporter gene assay; assay type: cell-based; settings: hek293, 16 h
T3 sequence (P55055 whole entry): T1 sequence (whole entry)

[5] = molecular target: T2, Oxysterols receptor LXR-alpha; assay: Transactivational agonist activity at human LXRalpha transfected in HEK293 cells expressing CMX-Gal4N assessed as luciferase activity at 30 uM after 16 hrs by reporter gene assay; assay type: cell-based; settings: hek293, 16 h
[6] = molecular target: T3, Oxysterols receptor LXR-beta; assay: Transactivational antagonist activity at human LXRbeta transfected in HEK293 cells expressing CMX-Gal4N assessed as inhibition of T1317-induced luciferase activity after 16 hrs by reporter gene assay; assay type: functional, cell-based
[7] = Permeability from apical to basal side of human Caco2 cells at 10 uM; assay type: ADME, cell-based; settings: Caco-2, read-out: permeability
In short: (§1)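 Colchicine and ranitidine were low-permeability controls, propranolol the high-permeability control, labetalol the P-gp substrate control.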

[8] = Apparent permeability from apical to basal side of human Caco2 cells at 10 uM; assay type: ADME, cell-based; settings: Caco-2; in short: as §1
[9] = Metabolic stability in human liver microsomes assessed as compound remaining at 0.1 uM by LC-MS/MS analysis; assay type: ADME, Microsome; settings: read-out: Stability
In short: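 Human liver microsomes were incubated with compound at 0.1 μM. Percent parent remaining was quantified by LC/MS/MS; imipramine, propranolol, terfenadine and verapamil served as controls.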

[10] = Binding affinity to GST at 1 uM after 1 hr by fluorescence polarization assay
In short: (§2)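 Fluorescence polarization binding: full-length GST-hLXRα or GST was expressed in E. coli Rosetta(DE3) (0.4 mM IPTG, 15 °C, 24 h) and purified on glutathione resin. Protein dilutions, or 1 μM protein with competitor, were incubated with fluorescent probe 23 (1 μM) for 1 h at 0 °C. Buffer was 50 mM Tris-HCl, 10 mM reduced glutathione, pH 8.0; excitation 400 nm, emission 500 nm.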

[11] = molecular target: T4, Oxysterols receptor LXR-alpha (Homo sapiens) (UniProt Q13133); assay: Binding affinity to human GST-tagged LXRalpha expressed in Escherichia coli BL21(DE3) at 1 uM after 1 hr by fluorescence polarization assay; in short: as §2
T4 sequence (whole entry): T2 sequence (Q13133 whole entry)

[12] = molecular target: T2, Oxysterols receptor LXR-alpha; assay: Transactivational agonist activity at human LXRalpha transfected in HEK293 cells expressing CMX-Gal4N assessed as luciferase activity after 16 hrs by reporter gene assay relative to N-(4-(1,1,1,3,3,3-hexafluoro-2-hydroxypropan-2-yl)phenyl)-N-methylbenzamide; assay type: cell-based; settings: read-out: Efficacy
[13] = molecular target: T2, Oxysterols receptor LXR-alpha; assay: Transactivational agonist activity at human LXRalpha transfected in HEK293 cells expressing CMX-Gal4N assessed as luciferase activity after 16 hrs by reporter gene assay; assay type: cell-based
[14] = molecular target: T3, Oxysterols receptor LXR-beta; assay: Transactivational agonist activity at human LXRbeta transfected in HEK293 cells expressing CMX-Gal4N assessed as luciferase activity after 16 hrs by reporter gene assay relative to N-(4-(1,1,1,3,3,3-hexafluoro-2-hydroxypropan-2-yl)phenyl)-N-methylbenzamide; assay type: cell-based; settings: read-out: Efficacy
[15] = molecular target: T3, Oxysterols receptor LXR-beta; assay: Transactivational agonist activity at human LXRbeta transfected in HEK293 cells expressing CMX-Gal4N assessed as luciferase activity after 16 hrs by reporter gene assay; assay type: cell-based
In short: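 Gal4-hLXRα or Gal4-hLXRβ chimera (15 ng) cotransfected with tk-MH100×4-luc reporter (50 ng) and CMX-β-gal (10 ng) into HEK293 cells by calcium phosphate. Luciferase was normalized to β-gal, in triplicate.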

Structure (SMILES)	IC50 [3]	Activity [4]	Activity [5]	IC50 [6]	also measured
Cn1c(=O)c2ccccc2c2cc(C(O)(C(F)(F)F)C(F)(F)F)ccc21	4.1 µM	Not Active	Not Active	–	inhibition [1]: inactive; inhibition [2]: inactive
C=C1c2ccccc2C(=O)N(C)c2ccc(CCCCCC)cc21	> 10 µM	Not Active	Not Active	> 10 µM	–
C=C1c2ccccc2C(=O)N(C)c2ccc(C)cc21	> 10 µM	Not Active	Not Active	> 10 µM	–
C=C1c2ccccc2C(=O)N(C)c2ccc(C(C)=O)cc21	4.9 µM	Not Active	Not Active	7.5 µM	–
C=C1c2ccccc2C(=O)N(C)c2ccc(CCCCCCCCCCCC)cc21	> 30 µM	Not Active	Not Active	> 30 µM	inhibition [1]: inactive
C=C1c2ccccc2C(=O)N(C)c2ccc(O)cc21	–	–	–	–	Papp A→B at 10 µM [7]: 84.3 ×10⁻⁶ cm/s; Papp A→B at 10 µM [8]: ≥ 20 ×10⁻⁶ cm/s; remaining at 0.1 µM [9]: 87.8%
C=C1c2ccccc2C(=O)N(C)c2ccccc21	> 10 µM	–	–	> 10 µM	inhibition [1]: inactive
COc1ccc(CCc2ccc(N3C(=O)c4ccc(N(C)C)cc4C3=O)cc2)cc1	–	–	–	–	Activity [10]: inactive; Activity [11]: Active
C=C1c2ccc(-c3cccc(CC(=O)O)c3)cc2C(=O)N(C)c2ccc(CC)cc21	21 µM	Not Active	Not Active	27 µM	–
CN1C(=O)c2ccccc2CCc2cc(C(O)(C(F)(F)F)C(F)(F)F)ccc21	–	–	–	–	Emax [12]: 117%; EC50 [13]: 0.91 µM; Emax [14]: 108%; EC50 [15]: 0.26 µM
C=C1c2ccc(-c3ccc(CC(=O)O)cc3)cc2C(=O)N(C)c2ccc(CC)cc21	2.2 µM	Not Active	Not Active	15 µM	–
